Columns and labels:
dengue virus type 1 = assay: Antiviral activity against DENV1 infected in human Huh7 cells; type: functional, organism-based; settings: Huh-7
How it was run: (§1)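 Huh7 cells stably carrying a DENV replicon (serotype 1, 2, 3 or 4) with Renilla luciferase and neomycin-resistance genes. Seeded at 10k/well, incubated overnight at 37 °C in 5% CO₂, then given 2-fold serial compound dilutions in duplicate. After 48 h, luciferase was read with EnduRen live-cell substrate. EC50 came from four-parameter logistic fits of dose-response curves.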

dengue virus type 2 = assay: Antiviral activity against DENV2 infected in human Huh7 cells; type: functional, organism-based; settings: Huh-7; how it was run: as §1
dengue virus type 3 = assay: Antiviral activity against DENV3 infected in human Huh7 cells; type: functional, organism-based; settings: Huh-7; how it was run: as §1
dengue virus type 4 = assay: Antiviral activity against DENV4 infected in human Huh7 cells; type: functional, organism-based; settings: Huh-7; how it was run: as §1
Huh-7 = assay: Cytotoxicity against human HuH7 cells infected with DENV2 assessed as reduction in cell viability; type: cell-based
How it was run: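 Cytotoxicity was read in Huh7 cells stably carrying the DENV-2 Renilla luciferase replicon. Cells were seeded at 10k/well, incubated overnight at 37 °C in 5% CO₂, then given 2-fold serial compound dilutions in duplicate for 48 h. After the live-cell luciferase read, CellTiter-Glo was added to the same wells to measure viability.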

EC50 (dengue virus type 1) [nM]	EC50 (dengue virus type 2) [nM]	EC50 (dengue virus type 3) [nM]	EC50 (dengue virus type 4) [µM]	SMILES	CC50 (Huh-7) [µM]
2400	110	6	> 10	O=C1CC2(C(=O)Nc3ccc(Cl)cc32)c2cnn(Cc3ccc(Cl)cc3)c2N1 (stereo not drawn)	> 10
–	3200	–	–	NC(=O)C1C(=O)Nc2c(cnn2Cc2ccc(Cl)cc2)C12C(=O)Nc1ccc(Cl)cc12 (stereo not drawn)	50
2500	1800	25	> 5	Cc1nn(Cc2ccc(Cl)cc2)c2c1C1(CC(=O)N2)C(=O)Nc2ccc(Cl)cc21 (stereo not drawn)	> 10
–	4400	–	–	O=C1CC2(C(=O)Nc3ccc(Cl)cc32)c2cn(Cc3ccc(Cl)cc3)nc2N1 (stereo not drawn)	> 10
–	1900	–	–	O=C1CC2(C(=O)Nc3ccc(Cl)cc32)c2c(C3CC3)nn(Cc3ccc(Cl)cc3)c2N1 (stereo not drawn)	> 10
–	4200	–	–	O=C1CC2(C(=O)Nc3ccc(Cl)cc32)c2cnn(Cc3ccc(F)cc3)c2N1 (stereo not drawn)	–
1800	50	19	> 5	O=C1CC2(C(=O)Nc3ccc(Cl)cc32)c2cnn(Cc3ccc(Cl)c(F)c3)c2N1 (stereo not drawn)	> 10
1800	62	> 5000	> 5	O=C1CC2(C(=O)Nc3ccc(Cl)cc32)c2cnn(Cc3ccc(Cl)c(Cl)c3)c2N1 (stereo not drawn)	> 10
–	> 5000	–	–	COC(=O)c1ccc(Cn2ncc3c2NC(=O)CC32C(=O)Nc3ccc(Cl)cc32)cc1 (stereo not drawn)	–
–	> 5000	–	–	N#Cc1ccc(Cn2ncc3c2NC(=O)CC32C(=O)Nc3ccc(Cl)cc32)cc1 (stereo not drawn)	–
–	8600	–	–	N#CC1C(=O)Nc2c(cnn2Cc2ccc(Cl)cc2)C12C(=O)Nc1ccc(Cl)cc12 (stereo not drawn)	50
–	1100	–	–	O=C1CC2(C(=O)Nc3ccc(Cl)cc32)c2cn(Cc3ccc(Cl)c(Cl)c3)nc2N1 (stereo not drawn)	> 10
–	> 5000	–	–	N#Cc1cn(Cc2ccc(Cl)cc2)c2c1C1(CC(=O)N2)C(=O)Nc2ccc(Cl)cc21 (stereo not drawn)	–
2300	140	390	> 5	O=C1CC2(C(=O)Nc3ccc(Cl)cc32)c2cnn(Cc3ccc(Cl)cc3F)c2N1 (stereo not drawn)	> 10
–	> 5000	–	–	O=C1CC2(C(=O)Nc3ccc(Cl)cc32)c2cnn(Cc3ccc(C(=O)O)cc3)c2N1 (stereo not drawn)	–
–	> 5000	–	–	CS(=O)(=O)c1ccc(Cn2ncc3c2NC(=O)CC32C(=O)Nc3ccc(Cl)cc32)cc1 (stereo not drawn)	–

SMILES	EC50 (dengue virus type 1) [nM]	EC50 (dengue virus type 2) [nM]	EC50 (dengue virus type 3) [nM]	EC50 (dengue virus type 4) [µM]	CC50 (Huh-7) [µM]
CC(=O)C1C(=O)Nc2c(cnn2Cc2ccc(Cl)cc2)C12C(=O)Nc1ccc(Cl)cc12 (stereo not drawn)	–	> 10000	–	–	> 20
O=C1CC2(C(=O)Nc3ccc(Cl)cc32)c2cnn(Cc3ccc(C(F)(F)F)cc3C(F)(F)F)c2N1 (stereo not drawn)	1600	38	17	> 5	> 10

From ChEMBL document CHEMBL4627359, “Design, synthesis and biological evaluation of spiropyrazolopyridone derivatives as potent dengue virus inhibitors” (Bioorg Med Chem Lett, 2020)
